Measured values of several laboratories.
Target: Discoidin domain-containing receptor 2 (DDR2, Homo sapiens, UniProt Q16832)
One construct used (Q16832 22-855): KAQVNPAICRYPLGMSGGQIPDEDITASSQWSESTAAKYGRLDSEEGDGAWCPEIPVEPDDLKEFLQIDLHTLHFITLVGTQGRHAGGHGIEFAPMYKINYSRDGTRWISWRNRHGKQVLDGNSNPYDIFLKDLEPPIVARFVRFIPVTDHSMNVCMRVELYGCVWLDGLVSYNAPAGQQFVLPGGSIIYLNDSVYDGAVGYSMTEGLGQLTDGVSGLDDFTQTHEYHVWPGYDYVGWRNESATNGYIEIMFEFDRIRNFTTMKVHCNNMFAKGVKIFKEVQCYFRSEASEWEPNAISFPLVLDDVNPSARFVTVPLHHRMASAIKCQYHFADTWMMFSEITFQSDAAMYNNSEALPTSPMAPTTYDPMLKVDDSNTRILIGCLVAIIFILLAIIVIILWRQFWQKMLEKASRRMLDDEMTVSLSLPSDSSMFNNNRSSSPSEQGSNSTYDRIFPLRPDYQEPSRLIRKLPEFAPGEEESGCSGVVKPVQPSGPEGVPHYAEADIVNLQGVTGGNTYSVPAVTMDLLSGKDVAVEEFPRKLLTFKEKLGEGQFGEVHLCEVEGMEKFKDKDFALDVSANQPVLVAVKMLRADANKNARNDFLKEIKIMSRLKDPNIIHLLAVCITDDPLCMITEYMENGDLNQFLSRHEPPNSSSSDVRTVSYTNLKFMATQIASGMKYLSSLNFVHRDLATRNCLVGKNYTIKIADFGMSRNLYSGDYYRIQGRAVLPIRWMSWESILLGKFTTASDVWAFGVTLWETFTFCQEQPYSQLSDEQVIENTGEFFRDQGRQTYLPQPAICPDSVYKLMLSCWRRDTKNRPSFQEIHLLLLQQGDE

`COc1cc(Nc2ncc(F)c(Nc3ccc4c(n3)NC(=O)C(C)(C)O4)n2)cc(OC)c1OC` gave an inhibition of 86% (binding; competition with immobilised ligand; 10 µM).
With `Nc1ncc(-c2nc(N3CCOCC3)nc(N3CCOCC3)n2)c(C(F)F)n1` the remaining binding was 57% (cell-free assay; competition with immobilised ligand; 10 µM).
`Cc1nn(C)cc1-c1nc2c(N3CCN(Cc4ccc(Cl)cc4)CC3)c(Cl)cnc2[nH]1` has a remaining binding of 96% (binding; competition with immobilised ligand; 1 µM).
For `Cn1cc(-c2cc(F)cc(N3CCn4c(cc5c4CCCC5)C3=O)c2CO)cc(Nc2ccc(N3CCN(C4COC4)CC3)cn2)c1=O`, the inhibition was -7% (enzyme activity; inhibitor; 0.1 µM).
For `COc1ncccc1-c1cnn2ccc(N3CCN(C(=O)OC(C)C)CC3)nc12`, the remaining binding was 36% (binding; competition with immobilised ligand; 1 µM).
`O=c1[nH]c2ccccc2n1C1CCN(Cc2ccc(-c3[nH]c4cc5ncnc5cc4nc3-c3ccccc3)cc2)CC1` has a remaining signal of 99.2% (cell-free assay; 0.5 µM).
`C#Cc1n[nH]c2c(-c3cn([C@@H](C)c4ccccc4)c(=O)[nH]c3=O)cc(F)cc12` has an inhibition of -1.1% (enzyme activity; inhibitor; 0.1 µM).
For `N#CC1(c2ccccn2)CCN(Cc2cc(C(=O)O)c(=O)n3ccccc23)CC1`, the remaining binding was 100% (cell-free assay; competition with immobilised ligand; 1 µM).
`CC(C)(C)c1cc(C=C(C#N)C#N)cc(Br)c1O` has a remaining activity of 105% (enzyme activity; inhibitor; 0.5 µM).
With `Cn1cc(-c2cccc(N3CCc4c(sc5c4CC(C)(C)C5)C3=O)c2CO)cc(Nc2ccncn2)c1=O` the inhibition was 1% (enzyme activity; inhibitor; 1 µM).
`Cn1cncc1[C@@](O)(COc1ccc(C#N)cc1-c1ccc(OC(F)(F)F)cc1)c1ccc(C#N)cc1` has a remaining binding of 95% (cell-free assay; competition with immobilised ligand; 1 µM).
The inhibition of `C#Cc1n[nH]c2c(-c3cn([C@@H](C)c4ccccn4)c(=O)[nH]c3=O)cc(F)cc12` is reported as 0.9% (enzyme activity; inhibitor; 0.1 µM).
